Laboratory results published in paper PMC3992999 (Journal of chromatography. B, Analytical technologies in …, 2011).

Key:
[1] = tested on: effects of cocaine; conditions: cited from earlier work
[2] = pilot intravenous pharmacokinetic study in rats; assay type: in vivo; conditions: male, Sprague-Dawley, rat, plasma, 5 mg/kg
Procedure, shortened: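 Six male Sprague-Dawley rats (180–200 g) with right jugular vein cannulas, fasted 12 h before and 4 h after dosing. Single 5 mg/kg i.v. bolus in saline (0.2 µm filtered) via cannula, flushed with heparinized saline. Plasma from centrifuged blood (10,000 × g, 20 min, 4 °C) held at −20 °C. Chloroform extraction with aripiprazole internal standard. HILIC UPLC/MS in SIR mode (m/z 390; IS 448). Mean ± SD, n = 6.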

[3] = tested on: cocaine induced behaviors; conditions: cited from earlier work
[4] = tested on: sigma-1 receptors; conditions: sigma-1 and sigma-2 in the nanomolar and subnanomolar range; cited from earlier work
[5] = stability of CM156 in rat plasma QC samples under various storage conditions; assay type: in vitro ADME; conditions: for stability in rat plasma: 10, 400 and 3000 ng/mL
Procedure, shortened: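 Blank rat plasma was spiked to QC levels of 10, 400 and 3000 ng/mL, six replicates each. Conditions were three freeze–thaw cycles (−20 °C 24 h, thaw at room temperature, refreeze 12–24 h), room temperature for 12 h, −20 °C for 1 month, and autosampler reinjection after 24 h at 25 °C. Samples were chloroform-extracted with aripiprazole internal standard, analysed by UPLC/MS, and compared with fresh QCs.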

[6] = stability of stock solutions; assay type: physicochemical
[7] = tested on: sigma-2 receptors; conditions: sigma-1 and sigma-2 in the nanomolar and subnanomolar range; cited from earlier work
[8] = tested on: sigma receptors; conditions: cited from earlier work
[9] = rat plasma, long term for 30 days (−20 °C), spiked 10 ng/mL
[10] = rat plasma, long term for 30 days (−20 °C), spiked 400 ng/mL
[11] = rat plasma, short term for 12 h (25 °C), spiked 10 ng/mL
[12] = rat plasma, short term for 12 h (25 °C), spiked 400 ng/mL
[13] = rat plasma, three freeze thaw cycles, spiked 400 ng/mL
[14] = rat plasma, three freeze thaw cycles, spiked 3000 ng/mL
[15] = reconstituted samples, auto sampler for 24 h (25 °C), spiked 10 ng/mL
[16] = reconstituted samples, auto sampler for 24 h (25 °C), spiked 400 ng/mL
[17] = reconstituted samples, auto sampler for 24 h (25 °C), spiked 3000 ng/mL

CN(CCc1ccc(Cl)c(Cl)c1)CCN1CCCC1 [BD 1008]
convulsions of cocaine [1]: attenuation
locomotor stimulant effects of cocaine [1]: blockade
rewarding effects of cocaine [1]: attenuation

S=c1sc2ccccc2n1CCCCN1CCN(C2CCCCC2)CC1 [CM156, 3-(4-(4-cyclohexylpiperazin-1-yl)butyl)benzo[d]thiazole-2(3H)-thione]
AUC(0-inf) [2]: 802 ng·h/mL
Cmax [2]: 1300 ± 200 ng/mL
MRT [2]: 1.5 h
Vd [2]: 9.6 ± 1.4 L/kg
clearance [2]: 103 mL/min/kg
half-life ([2]; Elimination half-life (t1/2), rats, single intravenous dose of 5 mg/kg, n = 6, mean ± SD): 1.1 ± 0.4 h
cocaine induced place conditioning behaviors [3]: significantly attenuate
expression of cocaine induced behavioral sensitization [3]: significantly attenuate
affinity for sigma-1 receptors [4]: high affinity
stability in rat plasma ([5]; during three freeze/thaw cycles): stable
Measured concentration [5, 9]: 11.2 ± 0.9 ng/mL
RE (relative error) [5, 9]: 12.8%
Measured concentration [5, 10]: 394.8 ± 17.8 ng/mL
RE (relative error) [5, 10]: −1.3%
Measured concentration ([5]; rat plasma, long term for 30 days (−20 °C), spiked 3000 ng/mL): 2879.4 ± 243.1 ng/mL
Measured concentration [5, 11]: 8.6 ± 0.7 ng/mL
RE (relative error) [5, 11]: −12.3%
Measured concentration [5, 12]: 403.6 ± 9.2 ng/mL
RE (relative error) [5, 12]: 2.3%
Measured concentration ([5]; rat plasma, short term for 12 h (25 °C), spiked 3000 ng/mL): 2879.4 ± 145.2 ng/mL
Measured concentration ([5]; rat plasma, three freeze thaw cycles, spiked 10 ng/mL): 9.2 ± 1.1 ng/mL
Measured concentration [5, 13]: 406.4 ± 8.8 ng/mL
RE (relative error) [5, 13]: 1.6%
Measured concentration [5, 14]: 2879.4 ± 209.8 ng/mL
RE (relative error) [5, 14]: −4.0%
Measured concentration [5, 15]: 10.0 ± 0.2 ng/mL
RE (relative error) [5, 15]: 2.2%
Measured concentration [5, 16]: 404.4 ± 4.7 ng/mL
RE (relative error) [5, 16]: 1.1%
Measured concentration [5, 17]: 2901.1 ± 59.2 ng/mL
RE (relative error) [5, 17]: −3.3%
stability in rat plasma ([5]; stored at room temperature for 12 h): stable
stability in rat plasma ([5]; stored at −20 °C for 1 month): stable
stability in reconstituted samples ([5]; stored for 24 h in the autosampler at 25 °C): stable
stock solution stability ([6]; one week at −20 °C): stable
time stock solution is stable ([6]; room temperature): at least 6 h
affinity for sigma-2 receptors [7]: high affinity

COC(=O)[C@H]1[C@@H](OC(=O)c2ccccc2)C[C@@H]2CC[C@H]1N2C [cocaine]
affinity for sigma receptors [8]: about 2 µm
